According to PubChem BioAssay:
Activity calls are given as the source filed them.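 The calls were made as follows, unless noted: active = NADPH fluorescence slope more negative than the mean of all samples by about 3 SD, 99.7% confidence; inactive = the rest.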

Experiments:
[1] = inhibitors of TNFa-induced NFkB p65 translocation, primary screen, imaging, HUVEC, MLSMR starter and 10KST1 sets (AID 438;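 active = inhibition above 20% together with a positive visual image hit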;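 also: compound added about 3h40 before a 20 min TNFalpha stimulation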;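 as to inhibition: signal is the nuclear over cytoplasmic p65 intensity ratio per well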); conditions: HUVEC TNFa-induced p65 nuclear translocation; cell count: measured here: nuclei count (cytotoxicity indicator), at 2.08 µM; inhibition: at 2 µM, stronger effect = higher value, 0% TNFa-plus-vehicle, 100% no-TNFa wells
[2] = inhibitors of E-selectin induction by TNFa, primary screen, imaging, HUVEC, immunofluorescence, MLSMR starter and 10KST1 sets (AID 487;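 active = visually confirmed hit in the image check and inhibition above 20%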;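 as to inhibition: signal is fraction of cell area covered by stained E-selectin grains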;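 as to nuclei count: 100% = median nuclei count of all wells on the same plate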); conditions: HUVEC TNFalpha-induced E-selectin immunofluorescence imaging, at 2 µM; inhibition: stronger effect = higher value; nuclei count: measured here: cell number, toxicity
[3] = DUSP6 inhibitors restoring Erk phosphorylation by chemical complementation, primary imaging in DUSP6-transfected HeLa (AID 609;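 active = compounds giving at least 50% inhibition in the cell-based MKP-3 phosphatase rescue imaging test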;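 as to inhibition: phospho-Erk level distribution per well compared with pooled transfected vehicle control wells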); conditions: HeLa MKP-3 transfected, phospho-Erk imaging KS statistic, at 10 µM, cells stimulated with TPA for 15 min
[4] = target: Dual specificity protein phosphatase 6 (Homo sapiens) (UniProt Q16828); assay: as above; conditions: HeLa MKP-3 transfected, phospho-Erk imaging KS statistic; at 10 µM; stronger effect = higher value; cells stimulated with TPA for 15 min
Sequence of Dual specificity protein phosphatase 6 (Homo sapiens) (Q16828 whole entry, looked up): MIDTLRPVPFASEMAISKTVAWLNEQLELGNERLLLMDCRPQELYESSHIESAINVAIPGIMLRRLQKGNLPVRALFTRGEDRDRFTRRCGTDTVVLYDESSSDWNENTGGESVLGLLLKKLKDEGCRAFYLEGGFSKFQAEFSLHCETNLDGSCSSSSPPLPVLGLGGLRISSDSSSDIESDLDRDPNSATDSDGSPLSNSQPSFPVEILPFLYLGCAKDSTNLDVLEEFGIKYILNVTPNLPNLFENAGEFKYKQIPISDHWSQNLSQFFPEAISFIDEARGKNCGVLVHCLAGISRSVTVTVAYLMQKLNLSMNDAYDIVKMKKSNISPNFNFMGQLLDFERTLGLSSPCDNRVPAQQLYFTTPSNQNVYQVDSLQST

[5] = target: Voltage-gated potassium channel subunit beta-2 (Rattus norvegicus) (UniProt P62483); assay: KvBeta enzyme negative modulators, primary screen, biochemical, NADPH fluorescence (AID 622;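 active = fluorescence slope higher than the sample average by over 3 SD, cut at about -0.22 in these data, passing the limit was not always enough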;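 also: slope of raw intensity against log time taken from 70 to 1610 s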); conditions: recombinant KvBeta, 4-cyanobenzaldehyde reduction, at 10 µM, stronger effect = higher value
Sequence of Voltage-gated potassium channel subunit beta-2 (Rattus norvegicus) (P62483 whole entry, looked up): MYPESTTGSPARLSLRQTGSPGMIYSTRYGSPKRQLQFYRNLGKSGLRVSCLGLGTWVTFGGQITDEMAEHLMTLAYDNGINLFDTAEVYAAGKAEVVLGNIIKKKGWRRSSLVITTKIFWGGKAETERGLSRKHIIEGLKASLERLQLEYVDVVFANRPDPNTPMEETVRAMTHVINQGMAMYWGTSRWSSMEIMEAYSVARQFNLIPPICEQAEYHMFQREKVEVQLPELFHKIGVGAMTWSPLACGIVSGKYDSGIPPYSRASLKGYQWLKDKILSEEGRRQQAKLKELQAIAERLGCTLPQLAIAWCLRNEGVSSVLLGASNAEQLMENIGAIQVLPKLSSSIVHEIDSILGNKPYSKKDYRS

[6] = target: Voltage-gated potassium channel subunit beta-2 (Rattus norvegicus) (UniProt P62483); assay: KvBeta positive modulators, primary screen, biochemical, NADPH fluorescence (AID 623); conditions: Recombinant KvBeta, NADPH fluorescence decrease slope, 10 min; at 10 µM; stronger effect = lower value;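 also: fluorescence intensity change per second fitted from 20 to 320 s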
[7] = target: Muscarinic acetylcholine receptor M4 (Homo sapiens) (UniProt P08173); assay: compounds altering M4/GIRK thallium flux, either direction, primary screen, M4 allosteric agonist project, cell-based, HEK293 M4/GIRK, BTC-AM (AID 625;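 active = fluorescence slope after compound addition differing from the mean of all tested samples at 99.7% confidence, mostly higher but some lower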;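 also: thallium influx through GIRK channels coupled to M4 in HEK293 cells with BTC-AM dye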); conditions: at 10 µM, actives lie on both sides
Sequence of Muscarinic acetylcholine receptor M4 (Homo sapiens) (P08173 whole entry, looked up): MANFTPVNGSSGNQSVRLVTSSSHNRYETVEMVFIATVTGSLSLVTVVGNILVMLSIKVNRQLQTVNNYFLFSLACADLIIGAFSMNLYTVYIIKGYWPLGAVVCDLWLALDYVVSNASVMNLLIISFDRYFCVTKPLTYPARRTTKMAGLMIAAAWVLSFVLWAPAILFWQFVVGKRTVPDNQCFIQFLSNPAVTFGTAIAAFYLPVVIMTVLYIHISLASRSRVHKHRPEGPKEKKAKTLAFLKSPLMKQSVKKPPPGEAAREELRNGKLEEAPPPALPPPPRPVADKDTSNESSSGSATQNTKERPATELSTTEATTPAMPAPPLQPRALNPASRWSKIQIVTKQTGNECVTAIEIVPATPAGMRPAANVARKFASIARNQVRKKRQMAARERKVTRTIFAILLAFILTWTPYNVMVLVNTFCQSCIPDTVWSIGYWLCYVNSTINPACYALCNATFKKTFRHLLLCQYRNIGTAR
Outline: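 Material – HEK293 cells with M4 receptor and GIRK channels · Buffer or medium – pH 7.3 thallium assay buffer · Doses – one dose, 10 µM final · Timing – cells overnight at 37 °C, BTC-AM loading 1 h, reads 2 min total · Measured by – kinetic fluorescence with BTC-AM dye · Controls – carbachol and DMSO controls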

[8] = inhibitors of larval lipid processing in zebrafish, primary screen, whole organism, PED6 fluorescence, gall bladder and intestine (AID 686;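 active = a full or partial loss of lipid-probe fluorescence in the fish gall bladder, intestine or both, judged by eye; inactive = no fluorescence loss, or compound toxic to the fish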;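 also: larvae 5 to 7 days old with five fish per well; signal comes from phospholipase A2 cleavage of quenched PED6 carried via bile; overnight exposure to compound and PED6 before scoring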); conditions: Zebrafish larvae PED6 lipid processing, fluorescence scoring; screened at 20 µM (by protocol)
Outline: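 system = live zebrafish larvae aged 5-7 days, whole organism | probe or stimulus = ingested quenched lipid PED6 at 100 nM | doses = 20 µM single dose | timing = overnight exposure | detection = fluorescence microscopy with visual scoring of gall bladder and intestine | read-out = visual per-well fluorescence inhibition score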

[9] = inhibitors of Chlamydomonas gravitaxis, primary screen, whole organism, Chlamydomonas reinhardtii, WT vs cilia-less mutant, absorbance, 96-well (AID 463189;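 active = inhibition at or above 50% relative to wild type and mutant plate controls; inactive = inhibition below 50%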;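 also: 0% = wild type cc124 cells in DMSO and 100% = ciliumless bld1 mutant cells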); conditions: OD600 absorbance, 2 days, at 10 µM, stronger effect = higher value
[10] = measured here: cell density z-score
[11] = measured here: nuclear c-Myc green intensity z-score
[12] = measured here: nuclear pErk red intensity z-score, stronger effect = higher value

Compound	cell count [1]	inhibition [1]	inhibition [2]	nuclei count [2]	z-score [3, 10]	z-score [3, 11]	z-score [3, 12]	inhibition [4]	fluorescence slope [5]	NADPH fluorescence slope [6]	fluorescence slope [7]	outcome [8]	inhibition [9]
O=S(=O)(/C=C/c1ccccc1)Nc1ccc2c(c1)OCO2	371	-6.3% (inactive)	-96.3% (inactive)	154%	0.539	-2	0.714	-2.59% (inactive)	-0.476 (inactive)	-9.8e-05 (inactive)	0.00384 (inactive)	inactive	4.72% (inactive)
CCCCC(CCC(=O)Nc1ccc(C(=O)OCC)cc1)C(=O)O (stereo unspecified)	378	-11.3% (inactive)	-153% (inactive)	159%	-0.634	-1.85	0.598	-0.608% (inactive)	-0.468 (inactive)	-0.000129 (inactive)	0.00338 (inactive)	inactive	5.13% (inactive)
CCCCC(=O)NC(Nc1ccc(C)cn1)(C(=O)OCC)C(F)(F)F (stereo unspecified)	651	-16.3% (inactive)	-59% (inactive)	156%	0.317	-1.54	1.99	1.63% (inactive)	-0.481 (inactive)	-4.4e-05 (inactive)	0.00419 (inactive)	inactive	-0.324% (inactive)
COCCn1c(SCc2c(F)cccc2Cl)nc2c1c(=O)[nH]c(=O)n2C	654	3.4% (inactive)	-11.2% (inactive)	115%	1.7	-2.3	-0.397	40.7% (inactive)	-0.44 (inactive)	-5.5e-05 (inactive)	0.00509 (inactive)	inactive	15.2% (inactive)
CC1(C)Cc2nc3sc4c(N(CCO)CCO)ncnc4c3cc2CO1	383	-7.2% (inactive)	7.7% (inactive)	82.1%	-1.35	0.534	1.17	-4.59% (inactive)	-0.474 (inactive)	-1.1e-05 (inactive)	0.00508 (inactive)	inactive	36.1% (inactive)
CCOc1ccc(C2=Nn3c(nnc3-c3ccccc3OC)SC2)cc1	409	35.7% (active)	-453% (inactive)	82.2%	-1.24	0.121	-0.702	4.25% (inactive)	-0.472 (inactive)	-1.9e-05 (inactive)	0.00485 (inactive)	inactive	-11.5% (inactive)
CCOC(=O)c1[nH]c2ccccc2c1N=C(C)N(CC)CC	643	-7% (inactive)	-113% (inactive)	160%	-1.18	2.66	0.345	11.9% (inactive)	-0.521 (inactive)	-3.5e-05 (inactive)	0.00643 (inactive)	inactive	-5.79% (inactive)
Cc1ccc(N(CC(O)CN(C)C)S(=O)(=O)c2ccccc2)cc1 (stereo unspecified)	587	-9.4% (inactive)	6.4% (inactive)	192%	1.28	-0.151	0.0736	-4.59% (inactive)	-0.384 (inactive)	-7.3e-05 (inactive)	0.00579 (inactive)	inactive	11.5% (inactive)
COc1ccc(N2C(=O)CC(N(Cc3ccc(S(N)(=O)=O)cc3)C(C)=O)C2=O)cc1 (stereo unspecified)	550	4.1% (inactive)	19.1% (inactive)	126%	0.546	-0.739	0.891	20.2% (inactive)	-0.481 (inactive)	-3.2e-05 (inactive)	0.00578 (inactive)	inactive	9.88% (inactive)
CCN(CC)CCN1C(=O)C(=O)/C(=C(/O)c2c(C)[nH]c(C(=O)OC)c2C)C1c1ccccc1 (stereo unspecified)	727	-3.9% (inactive)	-88% (inactive)	165%	0.278	0.96	0.24	-11.9% (inactive)	-0.485 (inactive)	-4.8e-05 (inactive)	0.0049 (inactive)	inactive	13.3% (inactive)
O=C(NCCCNCc1ccccc1)/C(=N\O)c1ccccc1	518	-4.7% (inactive)	-1% (inactive)	164%	-0.176	1.16	0.402	15.9% (inactive)	-0.401 (inactive)	-5.4e-05 (inactive)	0.00368 (inactive)	inactive	7.18% (inactive)
O=C(O)c1cc2sccc2s1	643	0% (inactive)	23.1% (inactive)	160%	0.481	-0.0742	-0.912	-6.48% (inactive)	-0.465 (inactive)	-2.7e-05 (inactive)	0.005 (inactive)	inactive	-3.38% (inactive)
COCCCNC(=O)c1c(N)n(/N=C/c2cccnc2)c2nc3ccccc3nc12	719	4.4% (inactive)	0.4% (inactive)	113%	-0.256	0.735	2.99	4.25% (inactive)	-0.253 (inactive)	-3.5e-06 (inactive)	0.00597 (inactive)	inactive	-6.04% (inactive)
Clc1ccc(-n2ncc3c(N4CCCC4)ncnc32)cc1	589	-9.4% (inactive)	-131% (inactive)	94.9%	-3.24	1.27	1.5	7.42% (inactive)	-0.411 (inactive)	-5e-05 (inactive)	0.00915 (inactive)	inactive	134% (active)
CC1(C)Cc2c(C#N)c(OCC(=O)c3ccccc3)nc(-c3ccoc3)c2CO1	547	-9.6% (inactive)	14.2% (inactive)	98.1%	0.66	-1.5	-0.876	-0.233% (inactive)	-0.465 (inactive)	2.6e-05 (inactive)	0.00542 (inactive)	inactive	56.8% (active)
Cn1c(Cl)nc2c1c(=O)n(Cc1cccc(Br)c1)c(=O)n2C	691	-8.5% (inactive)	-97.4% (inactive)	169%	-1.75	0.296	0.815	3.97% (inactive)	-0.507 (inactive)	-1.8e-05 (inactive)	0.00593 (inactive)	inactive	-10.8% (inactive)
COc1cccc(C=NCCNC(=O)c2nonc2N)c1O	517	-4% (inactive)	62.5% (inactive)	169%	-0.652	2.61	-0.971	7.93% (inactive)	-0.413 (inactive)	-3.4e-05 (inactive)	0.00584 (inactive)	inactive	-4.89% (inactive)
C=CCN(CC=C)c1nc2ccccc2nc1C(C#N)C(=O)OC(C)C (stereo unspecified)	639	-6.1% (inactive)	-48.1% (inactive)	173%	-0.0253	-0.36	0.934	-13.3% (inactive)	-0.467 (inactive)	-4.8e-05 (inactive)	0.00206 (inactive)	inactive	7.18% (inactive)
CC(C)COc1ccc(C(=O)NC(CC(C)C)C(=O)O)cc1 (stereo unspecified)	649	9.2% (inactive)	-19.5% (inactive)	84.1%	-0.492	0.0237	0.136	-13.3% (inactive)	-0.484 (inactive)	-4.8e-05 (inactive)	0.00574 (inactive)	inactive	25.1% (inactive)
Cc1ccc(-n2ncc3c(N4CCCC4)ncnc32)c(C)c1	615	-13.7% (inactive)	4.8% (inactive)	158%	0.427	-1.76	-0.345	-2.59% (inactive)	-0.327 (inactive)	-4.9e-06 (inactive)	0.00689 (inactive)	inactive	147% (active)
N#Cc1nc(COc2ccc(Br)cc2)oc1NCCN1CCOCC1	510	-5.5% (inactive)	-38.7% (inactive)	169%	0.361	0.776	1.07	7.7% (inactive)	-0.432 (inactive)	-4.4e-05 (inactive)	0.00542 (inactive)	inactive	-13.6% (inactive)
CCCCCNc1nc(N2CCCC2)c2c(c1C#N)CCN(C)C2	596	8.1% (inactive)	-52.3% (inactive)	146%	-0.626	0.142	-0.491	-9.53% (inactive)	-0.446 (inactive)	-8.3e-05 (inactive)	0.0037 (inactive)	inactive	165% (active)
CCNC(=O)COn1c(SCC(=O)NCC)nc2ccccc2c1=O	763	2.9% (inactive)	10% (inactive)	174%	0.564	0.056	0.704	-4.7% (inactive)	-0.443 (inactive)	-4.1e-05 (inactive)	0.00588 (inactive)	inactive	-4.94% (inactive)
CCC1CC2(C)NC(=O)c3c(sc4c3CC(C)(C)OC4)N2C1=O (stereo unspecified)	497	-0.8% (inactive)	-48.8% (inactive)	175%	0.444	0.00352	-0.401	1.98% (inactive)	-0.397 (inactive)	3.9e-06 (inactive)	0.00496 (inactive)	inactive	31.2% (inactive)
CCn1c(SCC(=O)N2CCOCC2)nc2sc3c(c2c1=O)CCCC3	577	-9.8% (inactive)	-55% (inactive)	122%	-0.0545	-0.0901	0.641	-8.59% (inactive)	-0.463 (inactive)	-0.000111 (inactive)	0.0048 (inactive)	inactive	13.7% (inactive)
CC(C(=O)NC(=O)NCc1ccccc1)N1C(=O)c2ccccc2C1=O (stereo unspecified)	655	6.1% (inactive)	-28.7% (inactive)	94.9%	0.127	0.0595	-0.687	-11.4% (inactive)	-0.461 (inactive)	-4.3e-05 (inactive)	0.00457 (inactive)	inactive	-4.8% (inactive)
Cc1nc(=O)c(-c2ccccc2)c(C)n1-c1ccc(S(N)(=O)=O)cc1	568	-4.9% (inactive)	-74.8% (inactive)	154%	0.3	0.245	1.29	7.93% (inactive)	-0.406 (inactive)	-4.5e-05 (inactive)	0.00537 (inactive)	inactive	-8.67% (inactive)
